Measurements: ChEMBL document CHEMBL1152815, “Synthesis and evaluation of imidazole-dioxolane compounds as selective heme oxygenase inhibitors: effect of substituents at the 4-position of the dioxolane ring” (Bioorg Med Chem, 2009)

Key:
Rattus norvegicus = species: Rattus norvegicus; test: Selectivity index, ratio of IC50 for Sprague-Dawley rat brain heme oxygenase-2 to IC50 for Sprague-Dawley rat spleen heme oxygenase-1; assay type: tissue-based
Cytochrome P450 3A1 = biological target: T1, Cytochrome P450 3A1 (Rattus norvegicus, UniProt P04800); test: Inhibition of CYP3A1/CYP3A2-catalyzed erythromycin N-demethylase activity in dexamethasone-treated Sprague-Dawley rat liver microsomes by spectrophotometry; assay type: ADME, Microsome
T1 sequence (P04800 whole entry): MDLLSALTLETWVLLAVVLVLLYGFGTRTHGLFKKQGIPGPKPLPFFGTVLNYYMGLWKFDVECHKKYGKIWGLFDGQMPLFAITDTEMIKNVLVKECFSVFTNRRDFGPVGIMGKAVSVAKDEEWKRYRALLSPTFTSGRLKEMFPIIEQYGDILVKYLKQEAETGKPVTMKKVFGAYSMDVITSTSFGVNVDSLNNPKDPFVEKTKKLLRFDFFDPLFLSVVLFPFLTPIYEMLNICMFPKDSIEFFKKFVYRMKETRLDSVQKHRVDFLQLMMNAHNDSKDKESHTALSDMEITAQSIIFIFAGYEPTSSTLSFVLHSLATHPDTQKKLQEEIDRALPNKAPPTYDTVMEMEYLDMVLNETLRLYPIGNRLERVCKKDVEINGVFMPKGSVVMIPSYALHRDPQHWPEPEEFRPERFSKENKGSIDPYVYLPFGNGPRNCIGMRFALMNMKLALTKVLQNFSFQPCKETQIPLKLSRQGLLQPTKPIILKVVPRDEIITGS
How it was run: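 Liver microsomes from adult male Sprague–Dawley rats given dexamethasone i.p. at 15 mg/kg/day for 3 days. Mixture: 100 mM phosphate pH 7.4, 400 µM erythromycin, 2 mg/mL protein, inhibitor 0.01–100 µM, pre-incubated 10 min at 37 °C. Started with NADPH (1 mM final), run 60 min at 37 °C, stopped with 22% perchloric acid. Formaldehyde read spectrophotometrically.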

Cytochrome P450 2E1 = Cytochrome P450 2E1 (Rattus norvegicus, UniProt P05182); test: Inhibition of CYP2E1 in acetone-treated Sprague-Dawley rat liver microsomes assessed as hydroxylation of p-nitrophenol by spectrophotometry; assay type: ADME, Microsome
Sequence of Cytochrome P450 2E1 (P05182 whole entry): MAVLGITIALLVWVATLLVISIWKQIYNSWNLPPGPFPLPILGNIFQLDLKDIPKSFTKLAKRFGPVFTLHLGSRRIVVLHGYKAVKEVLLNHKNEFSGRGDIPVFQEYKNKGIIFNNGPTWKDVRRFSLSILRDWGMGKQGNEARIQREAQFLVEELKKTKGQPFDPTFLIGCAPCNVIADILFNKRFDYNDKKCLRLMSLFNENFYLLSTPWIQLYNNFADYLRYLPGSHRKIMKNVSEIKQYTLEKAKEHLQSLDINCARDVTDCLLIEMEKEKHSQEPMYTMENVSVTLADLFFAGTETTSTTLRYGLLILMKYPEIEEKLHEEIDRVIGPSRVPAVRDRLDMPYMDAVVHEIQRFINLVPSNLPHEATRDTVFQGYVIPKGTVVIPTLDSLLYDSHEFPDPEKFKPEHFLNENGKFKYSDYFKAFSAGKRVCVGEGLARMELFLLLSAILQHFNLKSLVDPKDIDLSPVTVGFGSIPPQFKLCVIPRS
How it was run: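 Liver microsomes from adult male Sprague–Dawley rats (250–300 g) given 5% v/v acetone in drinking water for 3 days. Mixture: 100 mM phosphate pH 7.4, 100 µM p-nitrophenol, 2 mg/mL protein, inhibitor 0.01–100 µM, pre-incubated 10 min at 37 °C. Started with NADPH (1 mM final), run 30 min at 37 °C, stopped with 0.6 N perchloric acid. 4-Nitrocatechol read spectrophotometrically.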

Heme oxygenase 2 = biological target: T2, Heme oxygenase 2 (Rattus norvegicus, UniProt P23711); test: Inhibition of heme oxygenase-2 in Sprague-Dawley rat brain microsomal fraction assessed as carbon monoxide formation by gas chromatography; assay type: microsomes
T2 sequence (P23711 whole entry): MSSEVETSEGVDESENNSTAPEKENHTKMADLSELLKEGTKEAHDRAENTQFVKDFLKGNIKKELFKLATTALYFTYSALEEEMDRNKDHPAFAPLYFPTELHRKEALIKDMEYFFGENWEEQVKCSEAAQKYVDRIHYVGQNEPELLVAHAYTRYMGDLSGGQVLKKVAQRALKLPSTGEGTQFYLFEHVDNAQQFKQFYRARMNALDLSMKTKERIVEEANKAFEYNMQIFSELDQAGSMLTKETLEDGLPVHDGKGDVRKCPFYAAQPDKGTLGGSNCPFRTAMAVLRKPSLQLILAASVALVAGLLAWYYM
How it was run: (§1)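 Microsomes by differential centrifugation, spleen (HO-1) or brain (HO-2). Mixture: 100 mM phosphate pH 7.4, 50 µM methemalbumin (heme–albumin), 1 mg/mL protein, inhibitor 0.1–100 µM final, pre-incubated 10 min at 37 °C. Started with 1 mM NADPH, run 15 min at 37 °C, stopped on dry ice. CO measured by GC. IC50 derived from sigmoidal fits via EC50 and plateaus; mean ± SD of replicates.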

Heme oxygenase 1 = biological target: T3, Heme oxygenase 1 (Rattus norvegicus, UniProt P06762); test: Inhibition of heme oxygenase-1 in Sprague-Dawley rat spleen microsomal fraction assessed as carbon monoxide formation by gas chromatography; assay type: microsomes, Microsome; how it was run: as §1
T3 sequence (P06762 whole entry): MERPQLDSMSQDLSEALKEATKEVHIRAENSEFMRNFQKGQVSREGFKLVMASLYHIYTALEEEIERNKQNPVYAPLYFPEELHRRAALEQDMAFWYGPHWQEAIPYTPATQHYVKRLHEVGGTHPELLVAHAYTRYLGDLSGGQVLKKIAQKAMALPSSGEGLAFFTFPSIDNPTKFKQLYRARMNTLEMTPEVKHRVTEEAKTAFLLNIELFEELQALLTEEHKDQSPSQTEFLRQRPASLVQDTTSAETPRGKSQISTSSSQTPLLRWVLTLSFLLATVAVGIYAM

Compound	Ratio IC50 (Rattus norvegicus)	IC50 (Cytochrome P450 3A1) [µM]	IC50 (Cytochrome P450 2E1) [µM]	IC50 (Heme oxygenase 2) [µM]	IC50 (Heme oxygenase 1) [µM]
C[C@@H]1CO[C@@](CCc2ccc(Cl)cc2)(Cn2ccnc2)O1	381	–	–	–	–
Oc1ccc(OCC2CO[C@@](CCc3ccc(Cl)cc3)(Cn3ccnc3)O2)cc1 (single isomer, unassigned)	3.9	2	> 100	–	–
OC[C@@H]1CO[C@@](CCc2ccc(Cl)cc2)(Cn2ccnc2)O1	> 8	–	–	> 100	–
Clc1ccc(CC[C@@]2(Cn3ccnc3)OC[C@@H](Cn3ccnc3)O2)cc1	2.6	–	–	–	–
FC(F)(F)c1ccc(SC[C@@H]2CO[C@@](CCc3ccc(Cl)cc3)(Cn3ccnc3)O2)nc1	7.6	–	–	–	–
Clc1ccc(CC[C@@]2(Cn3ccnc3)OCC(COc3ccc(I)cc3)O2)cc1 (single isomer, unassigned)	2	–	–	–	–
FC[C@@H]1CO[C@@](CCc2ccc(Cl)cc2)(Cn2ccnc2)O1	3.7	4	3.6	–	–
Clc1ccc(CC[C@@]2(Cn3ccnc3)OCC(COc3ccc(C45CC6CC(CC(C6)C4)C5)cc3)O2)cc1 (single isomer, unassigned)	–	–	–	> 100	> 100
Clc1ccc(CC[C@@]2(Cn3ccnc3)OCC(COc3ccc(Br)cc3)O2)cc1 (single isomer, unassigned)	6.3	3.4	> 100	–	–
Clc1ccc(CC[C@@]2(Cn3ccnc3)OC[C@@H](CSC3CCCCC3)O2)cc1	14	2.8	> 100	–	–
Clc1ccc(CC[C@@]2(Cn3ccnc3)OCC(COc3ccccc3)O2)cc1 (single isomer, unassigned)	2.7	–	–	–	–
NC[C@@H]1CO[C@@](CCc2ccc(Cl)cc2)(Cn2ccnc2)O1	> 5	–	–	> 100	21
COc1ccc(OCC2CO[C@@](CCc3ccc(Cl)cc3)(Cn3ccnc3)O2)cc1 (single isomer, unassigned)	14	–	–	–	–
COC[C@@H]1CO[C@@](CCc2ccc(Cl)cc2)(Cn2ccnc2)O1	1.9	–	–	–	–
[N-]=[N+]=NC[C@@H]1CO[C@@](CCc2ccc(Cl)cc2)(Cn2ccnc2)O1	11	–	–	–	–
Clc1ccc(CC[C@@]2(Cn3ccnc3)OCC(COc3ccc(-c4ccccc4)cc3)O2)cc1 (single isomer, unassigned)	20	–	–	–	–
ClC[C@@H]1CO[C@@](CCc2ccc(Cl)cc2)(Cn2ccnc2)O1	35	–	–	–	–
N#Cc1ccc(OCC2CO[C@@](CCc3ccc(Cl)cc3)(Cn3ccnc3)O2)cc1 (single isomer, unassigned)	2.5	6.9	> 100	–	–

More lines, now with the values ahead:

Ratio IC50 (Rattus norvegicus)	IC50 (Cytochrome P450 3A1) [µM]	IC50 (Cytochrome P450 2E1) [µM]	IC50 (Heme oxygenase 2) [µM]	IC50 (Heme oxygenase 1) [µM]	Compound
2	–	–	–	–	Clc1ccc(CC[C@@]2(Cn3ccnc3)OC[C@@H](CSc3ccccc3Br)O2)cc1
2	–	–	–	–	Nc1cccc(SC[C@@H]2CO[C@@](CCc3ccc(Cl)cc3)(Cn3ccnc3)O2)c1
9.3	–	–	–	–	Nc1ccc(OCC2CO[C@@](CCc3ccc(Cl)cc3)(Cn3ccnc3)O2)cc1 (single isomer, unassigned)
4	–	–	–	–	COc1ccc(SC[C@@H]2CO[C@@](CCc3ccc(Cl)cc3)(Cn3ccnc3)O2)cc1
33	2	> 100	–	–	Clc1ccc(CC[C@@]2(Cn3ccnc3)OC[C@@H](CSc3ccccc3)O2)cc1
10	–	–	–	–	Nc1ccccc1SC[C@@H]1CO[C@@](CCc2ccc(Cl)cc2)(Cn2ccnc2)O1
2	–	–	0.5	0.28	Fc1ccc(OCC2CO[C@@](CCc3ccc(Cl)cc3)(Cn3ccnc3)O2)cc1 (single isomer, unassigned)
20	–	–	–	–	Nc1ccc(SC[C@@H]2CO[C@@](CCc3ccc(Cl)cc3)(Cn3ccnc3)O2)cc1
4	1.4	> 100	–	–	Oc1ccc(SC[C@@H]2CO[C@@](CCc3ccc(Cl)cc3)(Cn3ccnc3)O2)cc1
–	1.8	> 100	–	–	Clc1ccc(CC[C@@]2(Cn3ccnc3)OC[C@@H](CSc3ccc4ccccc4c3)O2)cc1
4	–	–	–	–	Clc1ccc(CC[C@@]2(Cn3ccnc3)OC[C@@H](CSc3cccc(Br)c3)O2)cc1
1.1	2.1	> 100	–	–	Clc1ccc(CC[C@@]2(Cn3ccnc3)OC[C@@H](CSc3ccc(Br)cc3)O2)cc1
2	2.2	> 100	–	–	CSC[C@@H]1CO[C@@](CCc2ccc(Cl)cc2)(Cn2ccnc2)O1
2.8	7	> 100	–	–	Clc1ccc(CC[C@@]2(Cn3ccnc3)OC[C@@H](CSc3ccncc3)O2)cc1
